The GI50 is the concentration giving 50% growth inhibition. A low value points to greater sensitivity of the cells.

The subject of assay [1] is MDA-MB-468. The experiment in a line: Antiproliferative activity against human MDA-MB-468 after 72 hrs by MTT assay. In kind it is functional. As to conditions: for GI50: MDA-MB-468, 72 h. The essentials:
(§1)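 Triple-negative breast cancer cells were exposed to a range of compound concentrations for 72 h, and viable cells were then quantified spectrophotometrically with MTT reagent. GI50 (concentration giving 50% growth inhibition) was derived from dose-response curves by non-linear regression and reported as mean ± SD from at least two independent measurements. The highest concentration tested was 100 μM.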
(In general: Tetrazolium assays rely on reduction of a dye to a coloured formazan, in cell work by metabolically active cells.)

Assay [2] has as its system MDA-MB-231. Nature of the assay: Antiproliferative activity against human MDA-MB-231 after 72 hrs by MTT assay. In kind it is functional. As to conditions: for GI50: MDA-MB-231, 72 h. In a few lines: as §1

For `CCC(=O)Nc1ncc2c(ccc3[nH]ccc32)n1`, the GI50 in assay [1] came to 28.3 µM; in assay [2], 72.8 µM.
For `CCCC(=O)Nc1ncc2c(ccc3[nH]ccc32)n1` the same measures were 2.02 µM and 3.46 µM.
The matching figures for `CC(C)(C)C(=O)Nc1ncc2c(ccc3[nH]ccc32)n1`: more than 100 µM and more than 100 µM.
Take `CC(=O)Nc1ncc2c(ccc3[nH]ccc32)n1`: the GI50 in assay [1] and in assay [2] was more than 100 µM throughout.
As for `O=C(Nc1ncc2c(ccc3[nH]ccc32)n1)c1ccc2ccccc2c1`, in assay [1], the Activity result is “Dose-dependent effect” and the GI50 came out at 0.088 µM. In assay [2], the Activity entry is “Dose-dependent effect” and the GI50 was found to be 0.2 µM.
In the case of `CC(C)C(=O)Nc1ncc2c(ccc3[nH]ccc32)n1`, the GI50 in assay [1] and in assay [2] was more than 100 µM throughout.

These data come from ChEMBL document CHEMBL4020797, “Design, synthesis and evaluation of antitumor acylated monoaminopyrroloquinazolines” (2017).
